In the library only some 3.6% were active in any assay of this set; here they are far more common.
FGF22 binding = binders of human FGF22 protein, primary screen, FGF22 synaptogenesis inhibitor project, biophysical, thermal shift, single point; Fibroblast growth factor 22 (Homo sapiens), Q9HCT0; recombinant FGF22 thermal shift, SYPRO orange fluorescence; percent of sucrose octasulfate shift, DMSO zero; activity (Tm shift, normalised), % at 9.99 µM; 1.5% of 340,000 active; AID 651658, 2012;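 active means mean Tm shift, scaled 0 neutral to 100 positive control, at about 1.3% or above, every replicate too, limit read from the data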
Target sequence (Q9HCT0 whole entry, looked up): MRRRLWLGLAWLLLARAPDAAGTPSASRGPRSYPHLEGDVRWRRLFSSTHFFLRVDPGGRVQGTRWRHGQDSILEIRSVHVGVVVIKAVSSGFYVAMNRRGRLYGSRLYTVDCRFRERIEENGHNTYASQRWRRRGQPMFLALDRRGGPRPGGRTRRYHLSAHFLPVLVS
ZTA counter = blocks Epstein-Barr virus ZTA, an EBNA-1 counter-screen; ZTA-DNA binding, fluorescence polarization; 0.15% of 320,000 active; AID 2234; inhibition, % at 11 µM; P03206; in the data active means inhibition above about 33%
Target sequence (P03206 whole entry, looked up): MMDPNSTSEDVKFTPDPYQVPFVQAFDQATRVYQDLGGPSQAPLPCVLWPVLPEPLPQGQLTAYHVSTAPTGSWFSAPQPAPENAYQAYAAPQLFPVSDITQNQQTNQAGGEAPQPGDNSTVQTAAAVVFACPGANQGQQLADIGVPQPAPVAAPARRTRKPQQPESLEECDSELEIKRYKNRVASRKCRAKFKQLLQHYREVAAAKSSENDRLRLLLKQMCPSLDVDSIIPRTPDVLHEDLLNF
DNA FID counter = compounds displacing fluorescent DNA intercalator, primary screen, artefact control for HCV NS3 helicase inhibitor project, biochemical, FID fluorescence. 0.17% of 290,000 active. AID 1845, 2009. inhibition, % at 7.9 µM. DNA fluorescent intercalator displacement; in the data active means inhibition above about 37%;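 further: higher means more ethidium bromide displaced from hairpin DNA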
EBNA-1 inh = EBNA-1 DNA-binding inhibitors, primary screen, biochemical, fluorescence polarization | inhibition, % at 14.8 µM | 0.34% of 300,000 active | AID 1950, 2009; in the data active means inhibition above about 28%
NS3 helicase inh = inhibitors of HCV NS3 helicase, primary screen, biochemical, Cy5 molecular beacon fluorescence; NS3 helicase DNA unwinding; 0.56% of 290,000 active; AID 1800, 2009; inhibition, % at 10.9 µM;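 active means inhibition above the mean of all tested compounds plus 3 SD, set per campaign, cut at about 35% in these data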
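test system = hepatitis C virus NS3 helicase domain fragment enzyme | reagent = annealed dual-labelled DNA beacon duplex, ATP-started | times = 1 h at 25 °C | detection = Cy5 fluorescence, 0 and 60 min reads | read-out basis = percent inhibition from t60/t0 fluorescence ratio | control set = DMSO and thioflavine S | replication = one well per compound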
GRIN3A LBD mod = binders of NR3A ligand-binding domain, primary screen, biophysical, differential scanning fluorimetry, uHTS. Glutamate receptor ionotropic, NMDA 3A (GRIN3A) ligand-binding domain. NR3A LBD differential scanning fluorimetry, Tm shift; 0% = protein alone, 100% = glycine-bound protein. Tm shift relative to glycine control, % at 25 µM. 2.5% of 340,000 active. AID 1259313, 2017;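 active means melting temperature shift of at least 10% of the positive control shift, at one fixed dose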
A number is an active result; n = inactive; x = not tested or not shown.

SMILES | FGF22 binding | ZTA counter | DNA FID counter | EBNA-1 inh | NS3 helicase inh | GRIN3A LBD mod
COc1ccc(NC(=O)CSc2nncs2)cc1S(N)(=O)=O | n | n | n | n | n | n
CCn1c(SCC(N)=O)nnc1-c1ccc(OC)c(OC)c1 | x | n | n | n | n | 12.7
COc1ccc(CCNc2oc(-c3ccc(OC)c(OC)c3)nc2C#N)cc1 | x | n | n | n | n | 16
O=C(O)c1ccc(CSc2nc(-c3ccc(Cl)cc3)cc(C(F)(F)F)n2)cc1 | n | n | n | n | n | 38
C[C@@H]1CN([C@H](C)CO)S(=O)(=O)c2ccc(-c3ccncc3)cc2O[C@@H]1CN(C)C(=O)CC1CC1 | n | x | x | x | x | x
COc1ccc(NS(=O)(=O)c2ccc(NC(=O)CCNS(=O)(=O)c3ccc(C)cc3)cc2)cc1 | n | n | n | n | n | 10.0
CN(C)/C=N/c1nc2nccc(-c3ccc(Cl)cc3)n2n1 | n | n | n | n | n | n
CC(CNc1ccc(Cl)cc1)(CNc1ccc(Cl)cc1)[N+](=O)[O-] | n | x | x | x | x | 25
COc1ccc(S(=O)(=O)N(C)C[C@@H]2Oc3ccc(NS(=O)(=O)c4ccc(Cl)cc4)cc3C(=O)N([C@@H](C)CO)C[C@H]2C)cc1 | n | x | x | x | x | x
Cc1ccc(S(=O)(=O)N2CCN(C(=O)c3cc(S(=O)(=O)N4CCOCC4)c(Cl)cc3Cl)CC2)cc1 | n | x | x | x | x | n
C=CCn1c(-c2ccccc2)nc2nc3ccccc3nc21 | x | n | n | n | n | n
C[C@@H]1CCCCO[C@@H](CN(C)S(C)(=O)=O)[C@H](C)CN([C@H](C)CO)C(=O)c2cc(NS(C)(=O)=O)ccc2O1 | n | x | x | x | x | x
Cc1cc(C)c(C#N)c(SCc2nc3ccccc3c(=O)[nH]2)n1 | n | n | n | n | n | n
COc1ccc(NC(=O)N(C)C[C@@H]2Oc3c(NS(=O)(=O)c4ccc(F)cc4)cccc3C(=O)N([C@@H](C)CO)C[C@H]2C)cc1 | n | x | x | x | x | x
COc1ccc(CC2(CO)CCN(Cc3cnc(-c4ccccc4C)nc3)CC2)cc1 | 44.1 | n | n | n | n | n
CCCC1=[N+](CC(=O)c2ccccc2)CCn2cccc21 | x | n | n | n | n | n
C[C@@H]1CN([C@@H](C)CO)C(=O)c2cc(C#CC3CC3)cnc2O[C@H]1CN(C)C(=O)c1ccc(F)cc1 | n | x | x | x | x | x
N#CC1=C(N)NC(SCC(=O)c2ccc(Cl)cc2)=C(C#N)C12CCCC2 | n | n | n | n | n | n
CCCNC(=O)[C@H]1[C@H](CO)[C@H]2Cn3c(cccc3=O)[C@@H]1N2C(=O)C1CCC1 | n | x | x | x | x | x
N=c1c2c(-c3ccccc3)c(-c3ccccc3)n(Cc3ccco3)c2ncn1Cc1ccccc1 | x | n | n | n | n | n
COCCNC(=S)N(CCc1c(C)[nH]c2ccc(F)cc12)Cc1cccnc1 | n | n | n | n | n | 13.2
NC(=O)c1ncc(C(F)(F)F)cc1Oc1cccc(C(F)(F)F)c1 | x | n | n | n | n | 11
Cc1ccc(NC(=O)c2ccc(CNS(=O)(=O)c3cccc(C(F)(F)F)c3)cc2)cc1 | x | n | n | n | n | 11.3
CC(=O)Nc1ccc(C(=O)OCC(=O)NCc2ccc3c(c2)OCO3)cc1 | 43 | x | x | x | x | n
O=C(C[C@H]1C=C[C@@H](NC(=O)C2CC2)[C@@H](CO)O1)Nc1ccccc1 | n | x | x | x | x | x
C[C@@H]1CN([C@@H](C)CO)C(=O)Cc2cc(NC(=O)Nc3ccc(F)cc3)ccc2O[C@H]1CN(C)C(=O)Nc1ccccc1 | n | x | x | x | x | x
O=C(C[C@@H]1CC[C@@H]2[C@H](COC[C@@H](O)CN2Cc2cccc(Cl)c2)O1)N1CCOCC1 | n | x | x | x | x | x
O=C(C[C@@H]1CC[C@@H]2[C@H](COC[C@H](O)CN2C(=O)Nc2cccc(Cl)c2)O1)N1CCCCC1 | n | x | x | x | x | x
Oc1nc(Nc2ccc(F)cc2)sc1/C=C1\C=Nc2ccccc21 | n | n | n | n | n | 34.3
O=C(NCc1ccccc1)[C@]1(CCS(=O)(=O)c2ccccc2)N=C(c2ccc(OCCCO)cc2)O[C@@H]1c1ccccc1 | n | x | x | x | x | x

Screening data (PubChem)
